Screening results from PubChem BioAssay.
A selection: hits, their analogues and other compounds. The true share with any hit is near 2.7%.
OX1R antag-1: OX1R (HCRTR1) antagonists, primary screen, fluorescence, CHO/OX1R cells, Fluo-8 calcium, orexin A | Fluo-8 calcium fluorescence | inhibition, % at 5 µM | 330,000 tested, 0.43% active | AID 434989, 2010;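 active means inhibition above its plate's threshold, mean inhibition of all tested compounds on the plate plus 3 SD, cut at about 37% in these data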
CHO parental Ca: ATP-evoked calcium signal inhibitors, parental CHO, primary screen, counter-screen for OX1R antagonist project, cell-based, fluorescence, Fluo-8 calcium dye; parental CHO-K1, ATP-induced calcium, Fluo-8 fluorescence; 330,000 tested, 0.63% active; AID 463079, 2010; inhibition, % at 5.6 µM;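 active means inhibition above that plate's mean sample inhibition plus 3 SD, cut at about 26% in these data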
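Measured by: calcium-sensitive Fluo-8 fluorescence / Test system: CHO parental line / Controls: ATP-challenged DMSO wells low, unchallenged DMSO wells high / Measure: % inhibition / Compound: single nominal dose of 5.6 µM per compound / Replicates: single well per compound, no replicates / Reagent: ATP as calcium-mobilizing challenge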
V1R ag counter: agonists of human V1a receptor, primary screen, counter-screen for OXTR agonist project, fluorescence, CHO-V1R cells; Vasopressin V1a receptor (Homo sapiens), P37288; Fluo-8 calcium fluorescence, agonist mode; 0% DMSO, 100% 3 nM vasopressin; activation, % at 3 µM; 320,000 tested, 0.25% active;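 active means activation above the mean activation of all tested compounds plus 3 SD, per screening run, cut at about 20% in these data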;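 further: signal is peak over basal fluorescence ratio across a 100 second FLIPR read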
OX1R antag-2: antagonists of human orexin 1 receptor (OX1R); 330,000 tested, 1.8% active; inhibition, % at 6.6 µM; OX1R-expressing cells, FRET antagonist read-out; Orexin/Hypocretin receptor type 1 (Homo sapiens), O43613; in the data active means inhibition mostly above about 38%, no sharp cut-off; inactive means mostly below about 40%
OXTR potentiator: human OXTR potentiators, primary screen, fluorescence, CHO-OTR cells, Fluo-8 calcium | Fluo-8 calcium fluorescence, potentiator mode; 0% = oxytocin EC15, 100% = EC100 | activation, % at 3 µM | 320,000 tested, 0.061% active;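 active means activation above that plate's cutoff, the mean activation of tested compounds plus 3 SD, cut at about 6.6% in these data, passing the limit was not always enough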
Target sequence (P30559 whole entry, looked up): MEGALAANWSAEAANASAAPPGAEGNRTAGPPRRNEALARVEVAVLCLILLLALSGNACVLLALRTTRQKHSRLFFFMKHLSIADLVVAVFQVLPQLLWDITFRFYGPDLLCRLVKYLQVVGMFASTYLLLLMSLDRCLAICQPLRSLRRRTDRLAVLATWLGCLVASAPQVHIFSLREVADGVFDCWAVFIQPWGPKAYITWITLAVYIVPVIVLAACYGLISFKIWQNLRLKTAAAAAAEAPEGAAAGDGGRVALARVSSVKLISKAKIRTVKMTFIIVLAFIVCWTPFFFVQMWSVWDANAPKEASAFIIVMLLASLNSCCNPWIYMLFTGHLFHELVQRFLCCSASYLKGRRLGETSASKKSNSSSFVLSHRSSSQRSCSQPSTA
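Material: CHO-OTR cells, human receptor; compound dosing: single dose, 3.0 µM nominal final compound concentration; schedule: 6 min compound pre-incubation at room temperature, 100 s kinetic read; measured by: kinetic Fluo-8 calcium fluorescence; read-out basis: % activation vs EC15 and EC100 oxytocin; controls: EC15 oxytocin alone as 0%, 75 nM oxytocin as 100%; replicates: singlicate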
OXTR ag: human OXTR agonists, primary screen, fluorescence, CHO-OTR cells, Fluo-8 calcium. Fluo-8 calcium fluorescence; normalized: DMSO 0%, oxytocin 100%. activation, % at 3 µM. 320,000 tested, 0.32% active;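 active means activation above the mean of all tested compounds plus 3 SD, cutoff set per screening run, cut at about 20% in these data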;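 further: peak over basal fluorescence ratio from a 100 s FLIPR kinetic read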
OX1R HTRF conf: OX1R (HCRTR1) antagonists, confirmation, cell-based, HTRF; inhibition, % at 6.6 µM; shares compounds with OX1R antag-2; 1,800 tested, 49% active; OX1R-expressing cells, HTRF antagonist assay; in the data active means inhibition above about 55%;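 further: CHO cells expressing OX1R stimulated with orexin A at about EC80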
CHO-K1 HTRF: signal inhibition in parental CHO-K1 cells, counter-screen for OX1R antagonist project, cell-based, HTRF. inhibition, % at 6.6 µM. 1,800 tested, 48% active. shares compounds with OX1R antag-2. HTRF counterscreen; in the data active means inhibition above about 17%
Each line names hits and unclear results; the compound was inactive in the other large screens (follow-up assays come after a bar, where shown).

Cc1cccc(NS(=O)(=O)c2cccc3nsnc23)c1	none
Cc1ccc(-c2ccccc2NC(=O)CCl)o1	none
CC(=O)N(C1=C(N2CCOCC2)C(=O)c2ccccc2C1=O)c1ccc(C(=O)O)cc1	OX1R antag-2 125 | OX1R HTRF conf 98 | CHO-K1 HTRF 86
Cn1cc([N+](=O)[O-])c(C(=O)N/N=C/c2ccc([N+](=O)[O-])cc2)n1	OX1R antag-2 110 | OX1R HTRF conf inactive | CHO-K1 HTRF 58
CCN1C(=O)/C(=C2/SC(C)=C(C)N2CC)SC1=S	OX1R antag-2 96 | OX1R HTRF conf 84 | CHO-K1 HTRF inactive
Cc1cc(C)c2[nH]c3nc(SCC(=O)O)nnc3c2c1	OX1R antag-2 104.3 | OX1R HTRF conf inactive | CHO-K1 HTRF inactive
CC1CCN(C(=O)CCNS(=O)(=O)c2ccc(Cl)cc2)CC1	none
CCOC(=O)C1CCN(C(=O)C2CCN(C(=O)c3ccc([N+](=O)[O-])cc3)CC2)CC1	OX1R antag-2 81.2 | OX1R HTRF conf inactive | CHO-K1 HTRF 26.5
COc1ccc([C@@H]2CC=C(C(=O)O)[C@H](c3ccccc3)N2S(=O)(=O)c2ccccc2C)cc1	OX1R antag-2 77.5 | OX1R HTRF conf 55.2 | CHO-K1 HTRF inactive
CN(C)c1ccc(-c2nnc(-c3cccs3)o2)cc1	OX1R antag-2 83.6 | OX1R HTRF conf 87.9 | CHO-K1 HTRF inactive
CCN1CCN(C(=O)c2cc(COc3ccc4ncccc4c3)on2)CC1	none
CS(=O)(=O)N(CC(=O)N1CCc2ccccc2C1)c1ccccc1F	none
Cn1nccc1C(=O)Nc1cccc(S(=O)(=O)N2CCOCC2)c1	none
NC(=O)C1CCN(C(=O)c2ccc3c(c2)S(=O)(=O)c2ccccc2C3=O)CC1	OX1R antag-2 88.0 | OX1R HTRF conf 59.8 | CHO-K1 HTRF 69.9
CCOc1ccc(S(=O)(=O)Nc2cccc(C(=O)NCC(c3ccco3)N(C)C)c2)cc1 (configuration not stated)	none
CCc1nc2ccc(C(=O)Nc3cccc(C(C)=O)c3)cc2nc1CC	OX1R antag-2 81 | OX1R HTRF conf inactive | CHO-K1 HTRF inactive
CCN(CC)C(=O)Cn1ncc2c1-c1ccccc1OC2	none
COC(=O)c1cn(NC(=O)Cc2ccc(Cl)c(Cl)c2)c(=O)c2ccccc12	OX1R antag-2 87 | OX1R HTRF conf 81 | CHO-K1 HTRF inactive
Cc1ccc(CN2CCNC(=O)C2CC(=O)N2CCN(c3ncccn3)CC2)o1 (configuration not stated)	none
O=C(CSc1nnc2ccc(-c3cccnc3)nn12)Nc1ccccc1	none
CCCCN(C)Cc1c(O)ccc2c(-c3ccccc3)cc(=O)oc12	OX1R antag-2 85 | OX1R HTRF conf inactive | CHO-K1 HTRF inactive
CCCCCC(=O)NNC(=O)c1c(O)c2ccccc2n(CC)c1=O	none
COc1cc(/C=N/NC(N)=O)cc([N+](=O)[O-])c1O	OX1R antag-2 91.0 | OX1R HTRF conf 55.4 | CHO-K1 HTRF 62.3
Cc1ccccc1Nc1cc(C(=O)NCc2ccco2)c2ccccc2n1	OX1R antag-2 83 | OX1R HTRF conf inactive | CHO-K1 HTRF inactive
O=S(=O)(c1ccc(F)c(Cl)c1)N1CCN(C/C=C/c2ccccc2)CC1	none
CN1C(=O)C(C)(C)c2cc(S(=O)(=O)N3CCCC3C(=O)NCc3ccc(F)cc3)ccc21 (configuration not stated)	OX1R antag-2 78 | OX1R HTRF conf inactive | CHO-K1 HTRF inactive
Cc1cccn2cc(-c3ccccc3)nc12	none
Cc1ccc(-c2ccccc2NC(=O)CS(=O)CC(=O)Nc2ccc(C)c(Cl)c2)o1 (configuration not stated)	OX1R antag-2 82 | OX1R HTRF conf inactive | CHO-K1 HTRF inactive
CC(=O)Nc1ccc(C(=O)NNC(=O)C2C3CCCCC32)cc1 (configuration not stated)	none
COC(=O)c1ccc(N2CCN(C)CC2)c(NC(=O)c2ccc(-c3ccc(Cl)cc3)o2)c1	none
CCOc1ccc(C2C(C(=O)c3cccs3)=C(O)C(=O)N2CCN2CCOCC2)cc1 (configuration not stated)	none
O=C(O)c1cc(-c2ccc(Cl)c(Cl)c2)n(-c2ccc(F)cc2)n1	none
N#Cc1ncc(-c2ccc3c(c2)OCCOCCOCCOCCO3)nc1C#N	OX1R antag-2 117 | OX1R HTRF conf 55 | CHO-K1 HTRF 54
COc1ccc([C@@H]2CC=C(C(=O)O)[C@H](c3cccc(Cl)c3)N2S(=O)(=O)c2ccc(C)cc2)cc1OC	OX1R antag-2 76.9 | OX1R HTRF conf 84.2 | CHO-K1 HTRF inactive
CCCN(CCO)C1CCN(CCc2ccccc2)CC1	none
O=[N+]([O-])c1ccc(N2CCCCC2)s1	OX1R antag-2 101 | OX1R HTRF conf inactive | CHO-K1 HTRF 70
O=c1c[n+]([O-])c2ccccc2n1OCc1c(F)cccc1F	OX1R antag-2 81.3 | OX1R HTRF conf inactive | CHO-K1 HTRF 52.8
O=C(NCc1ccco1)c1cc([N+](=O)[O-])cc([N+](=O)[O-])c1	OX1R antag-2 118 | OX1R HTRF conf 55 | CHO-K1 HTRF 69
O=S(=O)(c1cccc2nsnc12)N1CCN(c2ncccn2)CC1	OX1R antag-2 84.4 | OX1R HTRF conf inactive | CHO-K1 HTRF 20.3
CCOc1cc(Cl)c(S(=O)(=O)NCCCn2ccnc2)cc1Cl	none
COC(=O)N/N=C/c1ccc(-c2ccc(C)c(Cl)c2)o1	none
CCCCn1c(N)c(N(CC(C)C)C(=O)CSCc2ccc(Cl)c(Cl)c2)c(=O)[nH]c1=O	none
CC(=O)Nc1ccc(NC(=O)C(=O)NCC(c2ccco2)N2CCc3ccccc32)cc1 (configuration not stated)	none
